The nature of data set [1]: Antioxidant activity assessed as glutathione peroxidase-like activity in phosphate buffer measured as initial rate for the reduction of tert-butyl hydroperoxide by GSH at 80 uM in presence of NADPH by coupled reductase assay. In kind it is functional. The method, boiled down: (§1)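 Coupled reductase assay in 100 mM potassium phosphate pH 7.5 at 25 °C: 2 mM GSH, 1 mM EDTA, 1.3 U/mL glutathione reductase, 0.4 mM NADPH, 80 µM selenium compound. Reaction started with 1.6 mM peroxide. Initial rate is taken from NADPH oxidation at 340 nm over the first 5–10% of reaction (ε 6.22 mM⁻¹cm⁻¹). Triplicate, mean ± SD.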

Data set [2] in a line: Antioxidant activity assessed as glutathione peroxidase-like activity in phosphate buffer measured as initial rate for the reduction of […] by GSH at 80 uM in presence of NADPH by coupled reductase assay. In kind it is functional. The method, boiled down:
as §1

Data set [3] is described as follows: Antioxidant activity assessed as glutathione peroxidase-like activity in phosphate buffer measured as initial rate for the reduction of cumene hydroperoxide by GSH at 80 uM in presence of NADPH by coupled reductase assay. Type of data set: functional. In outline: as §1
Data set [4] in a line: Permeability of the compound at 100 ug/ml measured after 10 hrs by PAMPA-BBB assay. The following applies: read-out: Peff. In kind it is ADME. The method, boiled down:
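PAMPA-BBB: filter coated with porcine brain lipid in dodecane (20 mg/mL). Compound is dissolved in DMSO (5 mg/mL) and diluted 50-fold in PBS/EtOH 7:3 to 100 µg/mL in donor wells, with PBS/EtOH acceptor. Plates stand 10 h at 25 °C, then acceptor concentration is read by UV at five wavelengths, four wells, at least three runs. Pe is calculated by formula; assay validated with 13 reference drugs.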
(The PAMPA barrier holds no transporters, so it reflects passive diffusion.)

Data set [5] is described as follows: Antioxidant activity assessed as AAPH radical scavenging activity preincubated for 10 mins followed by AAPH challenge measured as trolox equivalents measured at every min for 120 mins by ORAC-FL assay. Type of data set: functional. In outline: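 ORAC-FL: compound diluted in 75 mM phosphate buffer pH 7.4, premixed with fluorescein (70 nM final) for 10 min at 37 °C, then AAPH added. Fluorescence (ex 485, em 520 nm) read each minute for 120 min. Net AUC versus blank is converted to Trolox equivalents using a Trolox standard curve (10–100 µM). Triplicates, at least three independent runs.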

Data set [6] can be described thus: Antioxidant activity assessed as H2O2 scavenging at 10 uM measured after 200 to 220 mins in presence of GSH and NADPH. In kind it is functional. The method, boiled down: (§2)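 Kinetic peroxide removal in 100 mM phosphate buffer pH 7.5 at 25 °C with 1 mM EDTA, 0.25 mM GSH, 0.50 mM NADPH, 1.3 U/mL glutathione reductase, 0.20 mM peroxide and 10 µM catalyst. NADPH consumption followed over time. Means of three independent experiments.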

Data set [7] in a line: Antioxidant activity assessed as t-BuOOH scavenging at 10 uM measured after 300 mins in presence of GSH and NADPH. Type of data set: functional. In outline:
as §2

Data set [8] in a line: Antioxidant activity assessed as Cum-OOH scavenging at 10 uM measured after 300 mins in presence of GSH and NADPH. Type of data set: functional. In outline: as §2
Data set [9] can be described thus: Metal chelating activity of the compound assessed as Zn2+ complex formation by measuring maximum absorption wave length at 50 uM measured after 30 mins by UV-Vis spectrometry (reference value: 301 nm). Type of data set: functional. The method, boiled down:
(§3)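 Compound (50 µM final) with or without metal salt (CuSO4, FeSO4, FeCl3 or ZnCl2, 50 µM final) in 20 mM HEPES, 150 mM NaCl, pH 7.4. After 30 min, UV-vis absorption spectra are recorded at room temperature.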

Data set [10] can be described thus: Metal chelating activity of the compound assessed as Cu2+ complex formation by measuring maximum absorption wave length at 50 uM measured after 30 mins by UV-Vis spectrometry (reference value: 301 nm). Type of data set: functional. In outline: as §3
Data set [11] can be described thus: Metal chelating activity of the compound assessed as Fe3+ complex formation by measuring maximum absorption wave length at 50 uM measured after 30 mins by UV-Vis spectrometry (reference value: 301 nm). In kind it is functional. In outline: as §3
A short description of data set [12]: Inhibition of Cu2+ induced aggregation of recombinant human amyloid beta (1 to 42) at 50 uM after 24 hrs by thioflavin-T based fluorescence assay. The method, boiled down:
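Aβ1–42 (stock in 1% ammonium hydroxide), 25 µM final, with or without CuSO4 (25 µM) and compound (50 µM) in HEPES pH 6.6 with NaCl, incubated 24 h at 37 °C. Samples then diluted tenfold into 50 mM glycine-NaOH pH 8.0 containing 5 µM thioflavin T for fluorescence read-out.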

A short description of data set [13]: Metal chelating activity of the compound assessed as Fe2+ complex formation by measuring maximum absorption wave length at 50 uM measured after 30 mins by UV-Vis spectrometry (reference value: 301 nm). Type of data set: functional. In outline: as §3

As for `O=c1c2cc(Cl)ccc2[se]n1-c1ccc2cccc(O)c2n1`, the figures for the Activity in data set [1], in data set [2] and in data set [3] were 6.9 µM/min, 45 µM/min and 23.9 µM/min, respectively.
For the molecule `O=c1c2cccc(C(F)(F)F)c2[se]n1-c1ccc2cccc(O)c2n1`, the Activity in data set [1] stood at 31.7 µM/min; in data set [2], 132 µM/min; in data set [3] it was 30 µM/min. Besides, in data set [4], the Papp at 10 h, 100 ug/ml amounted to 13.3 ×10⁻⁶ cm/s. In addition, the Activity (umolequiv/umol) in data set [5] worked out at 0.3.
Regarding `O=c1c2c(Cl)cccc2[se]n1-c1ccc2cccc(O)c2n1`, the Activity in data set [1] came out at 52.1 µM/min; in [2] it was 155 µM/min; in data set [6] it was 65%; in data set [7], 38%; in data set [3], 35.1 µM/min; in [8], 68%. Besides, in data set [4], the Papp at 10 h, 100 ug/ml worked out at 7.8 ×10⁻⁶ cm/s. For the same molecule, the Activity (umolequiv/umol) in data set [5] was 0.9.
Consider `O=c1c2ccccc2[se]n1-c1ccccc1`, for which the values for the Activity in data set [1], in data set [2] and in [3] were 47.6 µM/min, 113 µM/min and 22.6 µM/min, respectively.
Turning to `O=c1c2ccccc2[se]n1-c1ccc2cccc(O)c2n1`, the Activity came to 14 µM/min in data set [1], 49.9 µM/min in [2] and 17.1 µM/min in data set [3].
The corresponding values for `O=c1c2cc(F)ccc2[se]n1-c1ccc2cccc(O)c2n1` are 20.4 µM/min, 64.3 µM/min and 15.9 µM/min.
As for `O=c1c2ccc(Cl)cc2[se]n1-c1ccc2cccc(O)c2n1`, the Activity in [1] amounted to 7.1 µM/min; in data set [2], 45 µM/min; in [3] it was 23.3 µM/min.
On the same counts, the results for `O=c1c2ccc(C(F)(F)F)cc2[se]n1-c1ccc2cccc(O)c2n1` are 10.6 µM/min, 64.2 µM/min and 16.1 µM/min.
With `O=c1c2cc(O)ccc2[se]n1-c1ccc2cccc(O)c2n1`, the Activity in data set [1] was found to be 63.4 µM/min; in data set [9], 304 nm; in data set [10], 316 nm; in data set [11], 300 nm; in data set [2], 106 µM/min; in [6], 60%. For the same molecule, the Activity in data set [13] came out at 297 nm; in data set [7], 30%; in data set [3], 24.3 µM/min; in data set [8] it was 47%. Also, in [12], the inhibition was found to be 60%. Further, the Papp at 10 h, 100 ug/ml in [4] worked out at 5.9 ×10⁻⁶ cm/s. The Activity (umolequiv/umol) in data set [5] worked out at 2.6.
As to `Oc1c(I)cc(Cl)c2cccnc12`, the inhibition in data set [12] came to 87%. For the same molecule, the Activity (umolequiv/umol) in data set [5] worked out at 0.5.
In the case of `O=c1c2c(F)cccc2[se]n1-c1ccc2cccc(O)c2n1`, the Activity in data set [1] is 47.9 µM/min; in data set [2], 102 µM/min; in [6] it was 71%; in [7], 46%; in data set [3], 31.4 µM/min; in data set [8], 74%. Moreover, the inhibition in data set [12] was 82%. Moreover, in data set [4], the Papp at 10 h, 100 ug/ml turned out to be 7.4 ×10⁻⁶ cm/s. The Activity (umolequiv/umol) in data set [5] came out at 2.3.
Regarding `O=c1c2c(C(F)(F)F)cccc2[se]n1-c1ccc2cccc(O)c2n1`, the Activity in [1] worked out at 62 µM/min; in data set [2] it was 161 µM/min; in data set [6], 68%; in data set [7], 67%; in data set [3], 31.7 µM/min; in data set [8] it was 77%. Also, the inhibition in data set [12] turned out to be 79%. In addition, the Papp at 10 h, 100 ug/ml in data set [4] was 10.1 ×10⁻⁶ cm/s. The Activity (umolequiv/umol) in data set [5] is 0.2.
As for `O=c1c2ccc(F)cc2[se]n1-c1ccc2cccc(O)c2n1`, the Activity in data set [1] is 6.4 µM/min; in data set [2], 77.3 µM/min; in data set [3], 11.1 µM/min.
With `O=c1c2cccc(F)c2[se]n1-c1ccc2cccc(O)c2n1`, the Activity was 55.5 µM/min in data set [1]; 152 µM/min in data set [2]; 62% in [6]; 31% in data set [7]; 24.1 µM/min in data set [3]; 66% in data set [8]. In data set [4], the Papp at 10 h, 100 ug/ml is 11.1 ×10⁻⁶ cm/s. Further, the Activity (umolequiv/umol) in [5] worked out at 3.6.
In the case of `O=c1c2cc(C(F)(F)F)ccc2[se]n1-c1ccc2cccc(O)c2n1`, the Activity came to 8 µM/min in [1], 69.9 µM/min in data set [2] and 5.6 µM/min in [3].

Broadly, the inhibition is how much of the control response was suppressed.

Source of the values: ChEMBL document CHEMBL4477278, “Synthesis and evaluation of 8-hydroxyquinolin derivatives substituted with (benzo[d][1,2]selenazol-3(2H)-one) as effective inhibitor of metal-induced Aβ aggregation and antioxidant” (Bioorg Med Chem, 2016).
